According to ChEMBL document CHEMBL1134681, “Pseudoproline-containing analogues of morphiceptin and endomorphin-2: evidence for a cis Tyr-Pro amide bond in the bioactive conformation” (J Med Chem, 2001):

Columns and labels:
Cavia porcellus [1] = organism: Cavia porcellus; test: In vitro inhibition of electrically evoked contractions of GPI (Guinea pig ileum); assay type: functional
Mus musculus [2] = organism: Mus musculus; test: In vitro inhibition of electrically evoked contractions of MVD (Mouse vas deferens); assay type: functional
[3] = target: Delta-type opioid receptor (Rattus norvegicus, UniProt P33533); test: Binding affinity towards delta receptor in rat brain using [3H]DSLET; assay type: tissue-based
Mu-type opioid receptor [4] = target: T1, Mu-type opioid receptor (Rattus norvegicus, UniProt P33535); test: (§1) Binding affinity towards mu receptor in rat brain using [3H]DAMGO; assay type: tissue-based
Cavia porcellus [5] = organism: Cavia porcellus; test: In vitro inhibition of electrically evoked contractions of GPI (Guinea pig ileum) relative to [Leu5]-enkephalin; assay type: functional
Mus musculus [6] = organism: Mus musculus; test: In vitro inhibition of electrically evoked contractions of MVD (Mouse vas deferens) relative to [Leu5]-enkephalin; assay type: functional
[7] = Ratio of inhibition of electrically evoked contractions of mouse vas deferens and inhibition of electrically evoked contractions of guinea pig ileum; IC50 ratio; assay type: functional
Method in brief: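 Ratio of normalized IC50 values from electrically stimulated mouse vas deferens versus guinea pig ileum.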

Mu-type opioid receptor [8] = target: T1, Mu-type opioid receptor; test: as §1; assay type: tissue-based; remark: listed apart in the source
Method in brief: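 Rat brain membranes; competitive displacement of [³H]DAMGO (0.72 nM; Kd 1.3 nM), incubated 2 h at 0 °C. IC50 taken from log dose–displacement curves, converted to Ki by Cheng–Prusoff.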

Cavia porcellus [9] = organism: Cavia porcellus; test: in vitro inhibition of electrically evoked contractions of GPI (Guinea pig ileum); assay type: functional
Mus musculus [10] = organism: Mus musculus; test: in vitro inhibition of electrically evoked contractions of MVD (Mouse vas deferens); assay type: functional
Cavia porcellus [11] = organism: Cavia porcellus; test: in vitro inhibition of electrically evoked contractions of GPI (Guinea pig ileum) relative to [Leu5]-enkephalin; assay type: functional
Method in brief: (§2)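 Electrically stimulated isolated tissue (guinea pig ileum or mouse vas deferens), with inhibition of evoked contractions as read-out. […] IC50 values were taken from these curves and normalized to that standard by a published procedure.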

Mus musculus [12] = organism: Mus musculus; test: in vitro inhibition of electrically evoked contractions of MVD (Mouse vas deferens) relative to [Leu5]-enkephalin; assay type: functional; method in brief: as §2

T1 sequence (P33535 whole entry): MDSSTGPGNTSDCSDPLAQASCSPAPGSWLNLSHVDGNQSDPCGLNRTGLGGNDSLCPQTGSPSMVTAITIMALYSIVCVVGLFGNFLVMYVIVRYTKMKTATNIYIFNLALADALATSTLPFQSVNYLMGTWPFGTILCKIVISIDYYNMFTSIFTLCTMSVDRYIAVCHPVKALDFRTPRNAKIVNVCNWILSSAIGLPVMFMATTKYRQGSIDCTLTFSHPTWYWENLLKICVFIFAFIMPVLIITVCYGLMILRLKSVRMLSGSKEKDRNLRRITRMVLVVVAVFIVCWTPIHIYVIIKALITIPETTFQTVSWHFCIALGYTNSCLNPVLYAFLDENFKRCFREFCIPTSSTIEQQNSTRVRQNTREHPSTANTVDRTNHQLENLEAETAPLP
Sequence of Delta-type opioid receptor (P33533 whole entry): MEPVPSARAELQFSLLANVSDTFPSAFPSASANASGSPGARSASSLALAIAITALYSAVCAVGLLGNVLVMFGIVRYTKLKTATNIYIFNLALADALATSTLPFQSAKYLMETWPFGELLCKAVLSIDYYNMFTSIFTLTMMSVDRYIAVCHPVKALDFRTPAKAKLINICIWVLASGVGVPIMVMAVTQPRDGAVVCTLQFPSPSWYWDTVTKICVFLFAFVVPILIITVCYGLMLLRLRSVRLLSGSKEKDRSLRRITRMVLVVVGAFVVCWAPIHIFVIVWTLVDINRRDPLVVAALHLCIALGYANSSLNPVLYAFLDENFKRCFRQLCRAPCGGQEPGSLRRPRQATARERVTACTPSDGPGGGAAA

Row | Compound | IC50 (Cavia porcellus [1]) [µM] | IC50 (Mus musculus [2]) [µM] | Ki [3] [µM] | Ki (Mu-type opioid receptor [4]) [µM] | Relative potency (Cavia porcellus [5]) | Relative potency (Mus musculus [6]) | other results
1 | NC(=O)[C@@H]1CCCN1C(=O)[C@@H](Cc1ccccc1)NC(=O)[C@@H]1CSCN1C(=O)[C@@H](N)Cc1ccc(O)cc1 [listing 1 of 2 here] | 0.0745 | 0.19 | 2.45 | 0.00857 | – | – | –
2 | NC(=O)[C@@H]1CCCN1C(=O)[C@@H](Cc1ccccc1)NC(=O)[C@@H]1CSCN1C(=O)[C@@H](N)Cc1ccc(O)cc1 [listing 2 of 2 here] | – | – | – | – | 3.3 | 0.06 | Ratio [7]: 5.45
3 | CC1(C)SC[C@@H](C(=O)N[C@H](Cc2ccccc2)C(=O)N2CCC[C@H]2C(N)=O)N1C(=O)[C@@H](N)Cc1ccc(O)cc1 [listing 1 of 2 here] | 0.246 | 1.42 | > 10 | 0.0377 | – | – | –
4 | CC1(C)SC[C@@H](C(=O)N[C@H](Cc2ccccc2)C(=O)N2CCC[C@H]2C(N)=O)N1C(=O)[C@@H](N)Cc1ccc(O)cc1 [listing 2 of 2 here] | – | – | – | – | 1 | 0.00803 | –
5 | NC(=O)[C@@H]1CCCN1C(=O)[C@@H](Cc1ccccc1)NC(=O)[C@@H]1COCN1C(=O)[C@@H](N)Cc1ccc(O)cc1 [listing 1 of 2 here] | 0.47 | 1.02 | > 10 | 0.0589 | – | – | –
6 | NC(=O)[C@@H]1CCCN1C(=O)[C@@H](Cc1ccccc1)NC(=O)[C@@H]1COCN1C(=O)[C@@H](N)Cc1ccc(O)cc1 [listing 2 of 2 here] | – | – | – | – | 0.523 | 0.0112 | –
7 | CC1(C)OC[C@@H](C(=O)N[C@H](Cc2ccccc2)C(=O)N2CCC[C@H]2C(N)=O)N1C(=O)[C@@H](N)Cc1ccc(O)cc1 [listing 1 of 2 here] | 0.86 | 0.851 | > 10 | 0.0965 | – | – | –
8 | CC1(C)OC[C@@H](C(=O)N[C@H](Cc2ccccc2)C(=O)N2CCC[C@H]2C(N)=O)N1C(=O)[C@@H](N)Cc1ccc(O)cc1 [listing 2 of 2 here] | – | – | – | – | 0.286 | 0.0134 | Ratio [7]: 2.17
9 | NC(=O)[C@H](Cc1ccccc1)NC(=O)[C@H](Cc1ccccc1)NC(=O)[C@@H]1CSCN1C(=O)[C@@H](N)Cc1ccc(O)cc1 [listing 1 of 2 here] | 0.0222 | 0.138 | 1.98 | 0.00641 | – | – | –
10 | NC(=O)[C@H](Cc1ccccc1)NC(=O)[C@H](Cc1ccccc1)NC(=O)[C@@H]1CSCN1C(=O)[C@@H](N)Cc1ccc(O)cc1 [listing 2 of 2 here] | – | – | – | – | 11.1 | 0.0826 | Ratio [7]: 6.22
11 | CC1(C)SC[C@@H](C(=O)N[C@@H](Cc2ccccc2)C(=O)N[C@@H](Cc2ccccc2)C(N)=O)N1C(=O)[C@@H](N)Cc1ccc(O)cc1 [listing 1 of 2 here] | 0.502 | – | > 10 | – | – | – | Ki (Mu-type opioid receptor [8]): 0.0504 µM
12 | CC1(C)SC[C@@H](C(=O)N[C@@H](Cc2ccccc2)C(=O)N[C@@H](Cc2ccccc2)C(N)=O)N1C(=O)[C@@H](N)Cc1ccc(O)cc1 [listing 2 of 2 here] | – | – | – | – | 0.49 | – | Inhibition (Mus musculus [6]): 26%
13 | CC1(C)OC[C@@H](C(=O)N[C@@H](Cc2ccccc2)C(=O)N[C@@H](Cc2ccccc2)C(N)=O)N1C(=O)[C@@H](N)Cc1ccc(O)cc1 [listing 1 of 2 here] | 0.305 | 0.606 | > 10 | 0.0469 | – | – | –
14 | CC1(C)OC[C@@H](C(=O)N[C@@H](Cc2ccccc2)C(=O)N[C@@H](Cc2ccccc2)C(N)=O)N1C(=O)[C@@H](N)Cc1ccc(O)cc1 [listing 2 of 2 here] | – | – | – | – | 0.807 | 0.0188 | Ratio [7]: 1.99
15 | NC(=O)[C@H](Cc1ccccc1)NC(=O)[C@H](Cc1ccccc1)NC(=O)[C@@H]1COCN1C(=O)[C@@H](N)Cc1ccc(O)cc1 [listing 1 of 2 here] | 0.0417 | 0.151 | > 4 | 0.00786 | – | – | –
16 | NC(=O)[C@H](Cc1ccccc1)NC(=O)[C@H](Cc1ccccc1)NC(=O)[C@@H]1COCN1C(=O)[C@@H](N)Cc1ccc(O)cc1 [listing 2 of 2 here] | – | – | – | – | 5.9 | 0.0755 | Ratio [7]: 3.62
17 | NC(=O)[C@@H]1CCCN1C(=O)C(Cc1ccccc1)NC(=O)[C@H]1CCCN1C(=O)[C@@H](N)Cc1ccc(O)cc1 (stereo in doubt) [listing 1 of 2 here] | – | – | > 10 | – | – | – | IC50 (Cavia porcellus [9]): 0.109 µM; IC50 (Mus musculus [10]): 0.594 µM
18 | NC(=O)[C@@H]1CCCN1C(=O)C(Cc1ccccc1)NC(=O)[C@H]1CCCN1C(=O)[C@@H](N)Cc1ccc(O)cc1 (stereo in doubt) [listing 2 of 2 here] | – | – | – | – | – | – | Relative potency (Cavia porcellus [11]): 2.26; Relative potency (Mus musculus [12]): 0.0192
19 | NC(=O)[C@H](Cc1ccccc1)NC(=O)[C@H](Cc1ccccc1)NC(=O)[C@@H]1CCCN1C(=O)[C@@H](N)Cc1ccc(O)cc1 [ENDOMORPHIN 2] | – | – | – | – | – | – | IC50 (Cavia porcellus [9]): 0.00771 µM; IC50 (Mus musculus [10]): 0.0153 µM
20 | CC(C)C[C@H](NC(=O)[C@H](Cc1ccccc1)NC(=O)CNC(=O)CNC(=O)[C@@H](N)Cc1ccc(O)cc1)C(N)=O [[LEU5]ENKEPHALIN] | – | – | – | – | – | – | IC50 (Cavia porcellus [9]): 0.246 µM; IC50 (Mus musculus [10]): 0.0114 µM
